Residue numbers refer to the chain shown, from its start.
How the values were obtained:
Settings in all cases: stereoisomer not certain
[1] = molecular target: T1, OR1L3 (Homo sapiens) (UniProt Q8NH93)
T1 sequence (whole entry): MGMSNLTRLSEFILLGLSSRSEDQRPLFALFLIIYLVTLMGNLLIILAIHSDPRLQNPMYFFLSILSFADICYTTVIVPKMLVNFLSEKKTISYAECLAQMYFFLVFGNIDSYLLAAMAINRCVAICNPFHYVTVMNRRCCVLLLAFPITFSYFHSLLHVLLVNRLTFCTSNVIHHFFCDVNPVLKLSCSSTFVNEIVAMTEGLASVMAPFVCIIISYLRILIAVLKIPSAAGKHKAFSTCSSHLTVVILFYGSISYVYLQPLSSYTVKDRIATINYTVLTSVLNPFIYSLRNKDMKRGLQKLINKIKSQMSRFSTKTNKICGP
Summary of the method: (§1)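 Assay methods differ from source to source, frequently being transient luciferase assays in mammalian cell lines. For each receptor–molecule pair, the label responsive (active) applies when the original authors judged the measured signal statistically different from baseline, and non-responsive (inactive) applies otherwise.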

[2] = molecular target: T2, OR1L4 (Homo sapiens) (UniProt Q8NGR5)
T2 sequence (whole entry): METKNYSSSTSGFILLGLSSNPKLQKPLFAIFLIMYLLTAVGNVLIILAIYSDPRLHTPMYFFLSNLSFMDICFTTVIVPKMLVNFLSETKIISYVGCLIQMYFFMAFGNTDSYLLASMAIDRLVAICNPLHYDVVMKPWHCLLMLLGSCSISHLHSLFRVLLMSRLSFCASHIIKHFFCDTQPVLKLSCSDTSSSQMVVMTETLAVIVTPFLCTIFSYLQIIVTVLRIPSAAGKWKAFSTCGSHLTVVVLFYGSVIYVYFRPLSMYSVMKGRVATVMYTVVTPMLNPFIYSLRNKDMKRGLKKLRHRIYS
Summary of the method: as §1

[3] = test system: T3, OR1L4
T3 sequence (whole entry): T2 sequence (whole entry) with G234R
Summary of the method: as §1

[4] = molecular target: T4, OR1L6 (Homo sapiens) (UniProt Q8NGR2)
T4 sequence (whole entry): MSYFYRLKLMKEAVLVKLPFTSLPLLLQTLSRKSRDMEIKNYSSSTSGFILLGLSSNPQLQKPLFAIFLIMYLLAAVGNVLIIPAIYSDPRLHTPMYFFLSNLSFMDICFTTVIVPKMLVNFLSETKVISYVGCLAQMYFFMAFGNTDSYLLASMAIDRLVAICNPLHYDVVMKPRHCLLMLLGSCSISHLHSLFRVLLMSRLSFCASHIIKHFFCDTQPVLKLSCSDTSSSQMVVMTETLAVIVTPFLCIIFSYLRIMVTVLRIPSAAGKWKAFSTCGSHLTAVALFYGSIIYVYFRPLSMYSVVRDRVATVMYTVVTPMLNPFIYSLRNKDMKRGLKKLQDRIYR
Summary of the method: as §1

[5] = molecular target: T5, OR1L8 (Homo sapiens) (UniProt Q8NGR8)
T5 sequence (whole entry): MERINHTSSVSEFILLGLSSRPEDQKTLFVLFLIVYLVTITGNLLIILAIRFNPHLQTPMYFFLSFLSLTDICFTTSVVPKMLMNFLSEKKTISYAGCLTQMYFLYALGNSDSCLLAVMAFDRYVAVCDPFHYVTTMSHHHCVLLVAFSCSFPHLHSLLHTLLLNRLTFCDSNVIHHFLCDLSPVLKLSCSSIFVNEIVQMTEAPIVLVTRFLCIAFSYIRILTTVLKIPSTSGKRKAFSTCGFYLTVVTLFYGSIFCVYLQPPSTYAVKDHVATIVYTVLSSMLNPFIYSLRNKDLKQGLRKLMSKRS
Summary of the method: as §1

[6] = test system: T6, OR1L8 T27P R211P
T6 sequence (whole entry): T5 sequence (whole entry) with T27P, R211P
Summary of the method: as §1

[7] = molecular target: T7, OR1M1 (Homo sapiens) (UniProt Q8NGA1)
T7 sequence (whole entry): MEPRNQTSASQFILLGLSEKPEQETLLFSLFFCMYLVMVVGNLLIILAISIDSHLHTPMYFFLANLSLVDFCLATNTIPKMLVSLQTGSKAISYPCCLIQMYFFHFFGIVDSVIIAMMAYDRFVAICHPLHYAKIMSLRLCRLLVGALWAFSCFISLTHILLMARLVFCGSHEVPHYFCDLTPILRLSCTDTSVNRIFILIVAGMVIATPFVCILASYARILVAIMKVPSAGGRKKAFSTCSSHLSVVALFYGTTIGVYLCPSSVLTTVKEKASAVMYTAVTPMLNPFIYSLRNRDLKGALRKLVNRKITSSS
Summary of the method: as §1

[8] = molecular target: T8, OR1N1 (Homo sapiens) (UniProt Q8NGS0)
T8 sequence (whole entry): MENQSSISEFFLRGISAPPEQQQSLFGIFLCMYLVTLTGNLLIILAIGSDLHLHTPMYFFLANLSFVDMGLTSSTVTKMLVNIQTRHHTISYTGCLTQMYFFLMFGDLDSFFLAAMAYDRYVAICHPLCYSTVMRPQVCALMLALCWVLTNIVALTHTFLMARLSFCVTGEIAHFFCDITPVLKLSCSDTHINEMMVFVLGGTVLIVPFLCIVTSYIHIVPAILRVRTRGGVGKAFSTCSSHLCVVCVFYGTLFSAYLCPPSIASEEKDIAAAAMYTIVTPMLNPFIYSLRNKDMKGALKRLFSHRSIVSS
Summary of the method: as §1

[9] = test system: T9, OR1N2 W37R
T9 sequence (whole entry): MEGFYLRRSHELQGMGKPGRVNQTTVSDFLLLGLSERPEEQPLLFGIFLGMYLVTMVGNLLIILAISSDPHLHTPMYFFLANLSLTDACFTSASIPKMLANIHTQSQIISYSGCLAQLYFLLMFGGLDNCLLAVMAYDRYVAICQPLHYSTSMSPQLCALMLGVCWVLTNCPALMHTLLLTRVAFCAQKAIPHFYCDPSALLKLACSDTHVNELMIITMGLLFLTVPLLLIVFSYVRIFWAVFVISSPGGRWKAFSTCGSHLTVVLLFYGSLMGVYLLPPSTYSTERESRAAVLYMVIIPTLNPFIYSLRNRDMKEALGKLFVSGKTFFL
Summary of the method: as §1

[10] = test system: T10, OR1N2
T10 sequence (whole entry): T9 sequence (whole entry) with R37W
Summary of the method: as §1

[11] = molecular target: T11, OR1Q1 (Homo sapiens) (UniProt Q15612)
T11 sequence (whole entry): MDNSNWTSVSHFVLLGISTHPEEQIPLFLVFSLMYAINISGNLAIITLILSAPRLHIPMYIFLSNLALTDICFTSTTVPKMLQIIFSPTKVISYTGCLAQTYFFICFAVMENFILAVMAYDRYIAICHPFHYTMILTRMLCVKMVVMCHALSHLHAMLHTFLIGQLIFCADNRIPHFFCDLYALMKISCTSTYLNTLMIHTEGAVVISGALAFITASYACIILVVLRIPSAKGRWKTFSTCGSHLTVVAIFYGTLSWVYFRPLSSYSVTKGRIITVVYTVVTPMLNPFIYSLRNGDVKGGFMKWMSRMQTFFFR
Summary of the method: as §1

[12] = test system: T12, OR1Q1
T12 sequence (whole entry): T11 sequence (whole entry) with Q24R, I163M
Summary of the method: as §1

[13] = molecular target: T13, OR1S1 (Homo sapiens) (UniProt Q8NH92)
T13 sequence (whole entry): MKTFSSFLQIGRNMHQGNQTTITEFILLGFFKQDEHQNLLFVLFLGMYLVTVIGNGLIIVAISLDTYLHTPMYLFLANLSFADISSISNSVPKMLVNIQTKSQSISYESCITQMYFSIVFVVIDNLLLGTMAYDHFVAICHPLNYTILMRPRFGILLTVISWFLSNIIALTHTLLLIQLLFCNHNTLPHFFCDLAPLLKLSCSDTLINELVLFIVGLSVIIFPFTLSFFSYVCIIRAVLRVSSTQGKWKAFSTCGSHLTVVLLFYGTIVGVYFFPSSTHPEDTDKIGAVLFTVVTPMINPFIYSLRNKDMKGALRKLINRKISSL
Summary of the method: as §1

[14] = molecular target: T14, OR1S2 (Homo sapiens) (UniProt Q8NGQ3)
T14 sequence (whole entry): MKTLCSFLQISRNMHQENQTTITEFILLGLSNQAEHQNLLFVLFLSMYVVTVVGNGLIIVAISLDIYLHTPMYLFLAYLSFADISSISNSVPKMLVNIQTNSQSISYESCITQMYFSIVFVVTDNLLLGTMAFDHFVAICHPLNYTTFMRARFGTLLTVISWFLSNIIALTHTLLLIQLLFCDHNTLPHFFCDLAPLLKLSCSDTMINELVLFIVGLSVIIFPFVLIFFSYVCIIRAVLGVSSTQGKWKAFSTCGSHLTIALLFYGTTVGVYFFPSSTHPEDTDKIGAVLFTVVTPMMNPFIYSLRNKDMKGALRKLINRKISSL
Summary of the method: as §1

[15] = test system: T15, OR1S2 E17G
T15 sequence (whole entry): T14 sequence (whole entry) with E17G
Summary of the method: as §1

[16] = test system: T16, OR1S2 V225T G240R
T16 sequence (whole entry): T14 sequence (whole entry) with V225T, G240R
Summary of the method: as §1

[17] = molecular target: T17, OR2A1 (Homo sapiens) (UniProt Q8NGT9)
T17 sequence (whole entry): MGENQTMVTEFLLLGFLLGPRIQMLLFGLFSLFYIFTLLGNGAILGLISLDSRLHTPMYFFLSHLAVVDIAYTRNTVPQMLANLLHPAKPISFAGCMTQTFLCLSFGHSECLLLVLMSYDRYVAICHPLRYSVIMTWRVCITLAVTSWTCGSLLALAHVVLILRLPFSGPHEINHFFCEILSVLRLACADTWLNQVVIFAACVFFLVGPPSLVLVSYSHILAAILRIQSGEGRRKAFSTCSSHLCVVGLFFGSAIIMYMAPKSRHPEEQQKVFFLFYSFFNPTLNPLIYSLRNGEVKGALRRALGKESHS
Summary of the method: as §1

[18] = test system: T18, OR2A1 S168C
T18 sequence (whole entry): T17 sequence (whole entry) with S168C
Summary of the method: as §1

[19] = test system: T19, OR1L6
T19 sequence (whole entry): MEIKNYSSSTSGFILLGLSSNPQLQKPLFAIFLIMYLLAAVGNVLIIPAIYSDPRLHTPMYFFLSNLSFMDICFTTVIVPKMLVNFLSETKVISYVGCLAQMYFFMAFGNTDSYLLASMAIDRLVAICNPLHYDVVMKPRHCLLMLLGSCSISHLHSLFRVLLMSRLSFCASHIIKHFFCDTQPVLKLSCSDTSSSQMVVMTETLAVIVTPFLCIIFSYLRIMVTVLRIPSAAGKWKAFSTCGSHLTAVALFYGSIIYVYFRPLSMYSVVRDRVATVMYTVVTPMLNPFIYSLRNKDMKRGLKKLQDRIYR
Summary of the method: as §1

Measured: odorant receptor agonist call

CCCCCC1C(=O)CCC1CC(=O)OC (stereo unspecified)
inactive: [1]

CCc1ccc(CC(C)(C)C=O)cc1
inactive: [1]

CCCCCCC=CCCC=O
inactive: [1] | [2] | [3] | [4] | [5] | [6] | [7] | [8] | [9] | [10] | [11] | [12] | [13] | [14] | [15] | [16] | [17] | [18]

CC(C)CCCC(C)(C)O
inactive: [1]

C=CCOC(=O)COCCC(C)C
inactive: [1]

CCCCCCCCC(OC(C)=O)OC(C)=O
inactive: [1]

CC(C)(C)C1CCCCC1OCCCCO (stereo unspecified)
inactive: [1]

CC(=O)OCc1ccccc1
inactive: [1]

CC(CC=O)c1ccc(C(C)(C)C)cc1 (stereo unspecified)
inactive: [1]

CC1CC(C)(c2ccccc2)CO1 (stereo unspecified)
inactive: [1]

CC(=O)C=CC1=C(C)CCCC1(C)C
inactive: [1]

CC(C)=CCCC(C)CC=O (stereo unspecified)
inactive: [1]

Cc1occc(=O)c1OC(=O)C(C)C
inactive: [1]

C=CC(C)(O)CCC=C(C)CCC=C(C)C (stereo unspecified)
inactive: [1]

OCc1ccccc1
inactive: [1]

C=CC(C)(CCC=C(C)C)OC(C)=O (stereo unspecified)
inactive: [1]

COc1ccc(C)cc1
inactive: [1]

CCCCC1CCC(=O)O1 (stereo unspecified)
inactive: [1]

CCOC(=O)CC1(C)OCCO1
inactive: [1]

COC1CC2CC1C1CC(C=O)CC21 (stereo unspecified)
inactive: [1]

CCC=C(C)C(O)CCCCC (stereo unspecified)
inactive: [1]

CCC(=O)C=CC1C(C)=CCCC1(C)C (stereo unspecified)
inactive: [1]

CCCCCC1COCCC1OC(C)=O (stereo unspecified)
inactive: [1]

CCCC(C)C(=O)OCC (stereo unspecified)
inactive: [1]

CC=CC(=O)C1C(C)=CCCC1(C)C (stereo unspecified)
active: [1]

CC1=CCC2CC1C2(C)C (stereo unspecified)
inactive: [1]

Cc1ccc(C(C)C)cc1O
inactive: [1]

CCCC(S)CCOC(C)=O (stereo unspecified)
inactive: [1] | [2] | [3] | [19] | [5] | [6] | [7] | [8] | [9] | [10] | [11] | [12] | [13] | [14] | [15] | [16] | [17] | [18]

CC(C)=CCCC(C)=CCO
inactive: [1] | [17]

CC(CO)CS (stereo unspecified)
inactive: [1] | [2] | [4] | [5] | [7] | [8] | [10] | [11] | [13] | [14] | [17]

CC1=C(O)C(=O)OC1C (stereo unspecified)
inactive: [1] | [2] | [3] | [19] | [5] | [6] | [7] | [8] | [9] | [10] | [11] | [12] | [13] | [14] | [15] | [16] | [17] | [18]

CCC(S)C(C)CO (stereo unspecified)
inactive: [1] | [2] | [4] | [5] | [7] | [8] | [10] | [11] | [13] | [14] | [17]

CCCCCCCCCCCCCC(=O)O
inactive: [17]

O=C([O-])CCCCCCCC(=O)[O-].[H+].[H+]
inactive: [8]

CCCCCCCCCCCCCCCC(=O)[O-].[H+]
inactive: [17]

Cc1cnc(C)c(C)n1
inactive: [1] | [2] | [3] | [19] | [5] | [6] | [7] | [8] | [9] | [10] | [11] | [12] | [13] | [14] | [15] | [16] | [17] | [18]

CCCCCCC(=O)[O-].[H+]
inactive: [17]
